Laboratory results taken from ChEMBL document CHEMBL1133709, “Acyclic analogues of deoxyadenosine 3',5'-bisphosphates as P2Y(1) receptor antagonists” (J Med Chem, 2000).
The source made the active and inactive calls. No cut-off for these calls is given here.

Assays:
[1] = molecular target: P2Y purinoceptor 1 (Meleagris gallopavo) (UniProt P49652); test: P2Y purinoceptor 1 mediated PLC stimulation in turkey RBC, NE represents no effect
Method in brief: (§1)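 Compound alone added to [3H]inositol-labeled turkey erythrocyte ghosts (~175 μg protein) with 1 μM GTPγS in Hepes pH 7.0 medium, 5 min at 30 °C. Total [3H]inositol phosphates quantified by anion-exchange chromatography. EC50 from four-parameter logistic fit, 3–8 independent curves. Efficacy relative to a maximal 2-MeSADP concentration in the same experiment; NE = no effect at 100 μM.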

[2] = Antagonism of PLC stimulation elicited by 10(nM) 2-Me SADP in turkey RBC; assay type: functional, Meleagris gallopavo
Meleagris gallopavo [3] = test: Antagonism of PLC stimulation elicited by 30(nM) 2-Me SADP in turkey RBC; assay type: functional; set-up: concentration or dose not given beside the values; conditions: dose or concentration not given here
Method in brief: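 Turkey erythrocytes labeled 18–24 h with 2-[3H]myo-inositol at 37 °C; ghost membranes with 1 μM GTPγS and test compound combined with 30 nM 2-MeSADP, 5 min at 30 °C, Hepes pH 7.0. [3H]inositol phosphates separated by anion exchange. IC50 for 50% inhibition of agonist response; at least three experiments, different membrane preparations, duplicate or triplicate assays.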

[4] = molecular target: P2Y purinoceptor 1 (Meleagris gallopavo) (UniProt P49652); test: In vitro agonistic activity was determined for stimulation of PLC at Turkey erythrocyte P2Y purinoceptor 1; assay type: functional; method in brief: as §1
Meleagris gallopavo [5] = test: Tested in vitro for effective concentration required for stimulation of phospholipase C (PLC) against [3H]inositol labeled Turkey Erythrocyte P2Y purinoceptor 1; assay type: functional; method in brief: as §1

P2Y purinoceptor 1 (Meleagris gallopavo), sequence (P49652 whole entry): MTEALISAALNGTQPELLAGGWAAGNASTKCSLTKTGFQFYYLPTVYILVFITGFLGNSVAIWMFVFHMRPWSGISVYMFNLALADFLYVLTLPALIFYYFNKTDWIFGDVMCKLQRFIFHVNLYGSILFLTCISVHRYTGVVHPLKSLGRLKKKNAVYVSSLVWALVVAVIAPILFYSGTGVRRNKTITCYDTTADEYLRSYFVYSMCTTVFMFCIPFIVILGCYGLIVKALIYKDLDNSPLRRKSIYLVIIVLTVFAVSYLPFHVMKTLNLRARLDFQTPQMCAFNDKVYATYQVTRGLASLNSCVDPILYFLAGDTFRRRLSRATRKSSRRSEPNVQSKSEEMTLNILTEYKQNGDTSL

Row | Compound | PLC stimulation [1] | IC50 [2] | inhibition (Meleagris gallopavo [3]) | Increase [4] | EC50 (Meleagris gallopavo [5])
1 | CNc1nc(Cl)nc2c1ncn2[C@@H]1C[C@H](COP(=O)(O)O)[C@H](OP(=O)(O)O)C1 | inactive | 0.206 µM | 95% | – | –
2 | Nc1ncnc2c1ncn2[C@@H]1C[C@H](COP(=O)(O)O)[C@H](OP(=O)(O)O)C1 | – | 2.53 µM | 73% | 27% | 7.21 µM
3 | CNc1ncnc2c1ncn2C/C=C\CC(COP(=O)(O)O)COP(=O)(O)O (stereo in doubt; 15) [listing 1 of 2 here] | – | > 50 µM | – | – | –
4 | Nc1nc(Cl)nc2c1ncn2CCC(COP(=O)(O)O)COP(=O)(O)O | inactive | 7.57 µM | 94% | – | –
5 | CNc1nc(Cl)nc2c1ncn2CCC(COP(=O)(O)O)COP(=O)(O)O | inactive | 0.84 µM | 99% | – | –
6 | CNc1ncnc2c1ncn2C/C=C\CC(COP(=O)(O)O)COP(=O)(O)O (stereo in doubt; 16) [listing 1 of 2 here] | inactive | – | 54% | – | –
7 | CNc1ncnc2c1ncn2[C@H]1C[C@H](OP(=O)(O)O)[C@@H](COP(=O)(O)O)O1 | inactive | – | – | – | –
8 | CNc1nc(Cl)nc2c1ncn2CC(=O)Nc1cc(CP(=O)(O)O)cc(CP(=O)(O)O)c1 | inactive | 15.5 µM | 94% | – | –
9 | CNc1ncnc2c1ncn2CCCCCC(COP(=O)(O)O)COP(=O)(O)O | inactive | 100 µM | 56% | – | –
10 | Nc1ncnc2c1ncn2[C@H]1C[C@H](OP(=O)(O)O)[C@@H](COP(=O)(O)O)O1 | – | 5.76 µM | 87% | – | 6.29 µM
11 | CNc1ncnc2c1ncn2[C@@H]1C[C@H](COP(=O)(O)O)[C@H](OP(=O)(O)O)C1 | inactive | 0.331 µM | 99% | – | –
12 | CNc1ncnc2c1ncn2C/C=C\CC(COP(=O)(O)O)COP(=O)(O)O (stereo in doubt; 16) [listing 2 of 2 here] | – | 100 µM | – | – | –
13 | CNc1ncnc2c1ncn2CCCCC(COP(=O)(O)O)COP(=O)(O)O | inactive | > 50 µM | 65% | – | –
14 | CNc1nc(Cl)nc2c1ncn2CC(=O)N(CCOP(=O)(O)O)CCOP(=O)(O)O | inactive | 14 µM | 89% | – | –
15 | CNc1ncnc2c1ncn2CCC(COP(=O)(O)O)COP(=O)(O)O | inactive | 1.6 µM | 100% | – | –
16 | Nc1ncnc2c1ncn2CCC(COP(=O)(O)O)COP(=O)(O)O | inactive | > 50 µM | 63% | – | –
17 | CNc1nc(Cl)nc2c1ncn2[C@H]1C[C@H](OP(=O)(O)O)[C@@H](COP(=O)(O)O)O1 | inactive | 0.206 µM | 95% | – | –
18 | CNc1ncnc2c1ncn2C/C=C\CC(COP(=O)(O)O)COP(=O)(O)O (stereo in doubt; 15) [listing 2 of 2 here] | inactive | – | 77% | – | –
19 | CNc1ncnc2c1ncn2CCCC(COP(=O)(O)O)COP(=O)(O)O | inactive | > 30 µM | 68% | – | –
